Activity calls are given as the source filed them. The rule behind the calls is not given here.
What was measured:
[1] = tested on: THP-1; test: Effect on HDAC1 mRNA expression in human THP1 cells at 1 mM after 24 hrs by RT-PCR method; type: functional, cell-based
Method in brief: (§1)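 THP-1 cells in RPMI 1640 with 10% heat-inactivated FCS, 37 °C, 5% CO2. Seeded 2.0 × 10^6 cells per 3.5 cm dish and treated 24 h, at 1 mM for the 1 mM lines and 100 μM for the 100 μM lines. RNA extracted in TRIzol, then real-time RT-PCR normalized to 18S rRNA. Means ± SD of three independent experiments; ANOVA with Bonferroni post hoc.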

[2] = tested on: THP-1; test: Effect on HDAC10 mRNA expression in human THP1 cells at 1 mM after 24 hrs by RT-PCR method; type: functional, cell-based; method in brief: as §1
[3] = biological target: Histone deacetylase (Homo sapiens) (UniProt Q13547+O15379+Q9UBN7+Q92769+Q9UQL6+Q8WUI4+Q9BY41+Q96DB2+P56524+Q9UKV0+Q969S8); test: Inhibition of HDAC activity in human THP1 cells at 1 mM preincubated for 1 hr followed by substrate addition measured after 2 hrs by fluorescence assay relative to control; type: cell-based
Method in brief: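 This is a cell-based HDAC assay. THP-1 cells at 5.0 × 10^4 cells/well were treated for 1 h, then HDAC substrate was added for 2 h at 37 °C. Lysis/developer solution followed for 15 min at 37 °C. Fluorescence was read at ex 365 nm / em 410–460 nm and compared with untreated cells; mean ± SD, n = 3 independent experiments.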

[4] = tested on: THP-1; test: Effect on HDAC2 mRNA expression in human THP1 cells at 1 mM after 24 hrs by RT-PCR method; type: functional, cell-based; method in brief: as §1
[5] = biological target: Histone deacetylase 1 (Homo sapiens) (UniProt Q13547); test: Upregulation of HDAC1 inhibition-mediated histone H4 acetylation-induced extracellular SOD expression in human THP1 cells at 1 mM after 12 hrs by chromatin immunoprecipitation method; type: cell-based
Chain of Histone deacetylase 1 (Homo sapiens) (Q13547 whole entry, the tested form may be a part): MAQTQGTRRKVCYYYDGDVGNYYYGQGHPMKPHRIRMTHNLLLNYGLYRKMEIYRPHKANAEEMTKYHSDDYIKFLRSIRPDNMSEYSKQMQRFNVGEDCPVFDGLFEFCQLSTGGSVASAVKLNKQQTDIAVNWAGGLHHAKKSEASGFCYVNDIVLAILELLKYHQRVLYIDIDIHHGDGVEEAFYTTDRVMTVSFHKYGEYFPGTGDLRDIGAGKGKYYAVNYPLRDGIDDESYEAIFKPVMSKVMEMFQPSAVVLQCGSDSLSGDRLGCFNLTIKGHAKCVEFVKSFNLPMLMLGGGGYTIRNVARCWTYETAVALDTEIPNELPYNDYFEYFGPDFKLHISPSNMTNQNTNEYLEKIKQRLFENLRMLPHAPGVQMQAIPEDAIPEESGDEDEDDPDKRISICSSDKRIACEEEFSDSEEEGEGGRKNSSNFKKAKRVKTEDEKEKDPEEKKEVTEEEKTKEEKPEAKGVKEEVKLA
Method in brief: (§2)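 THP-1 cells (5 × 10^6) treated 12 h, at 1 mM or 100 μM per line. Cross-linked with formaldehyde 5 min at room temperature and chromatin sonicated to 150–800 bp. Immunoprecipitated overnight on protein G beads and washed in RIPA I/II and TE. Eluted with RNase A and proteinase K. EC-SOD promoter binding expressed as % of input.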

[6] = tested on: THP-1; test: Effect on Cu/Zn SOD mRNA expression in human THP1 cells at 1 mM after 24 hrs by RT-PCR method; type: functional, cell-based
Method in brief: (§3)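 THP-1 cells (RPMI 1640, 10% heat-inactivated FCS, 37 °C, 5% CO2) were seeded at 2.0 × 10^6 cells/dish and treated for 24 h. Cells were washed with cold PBS and lysed in TRIzol, then analysed by real-time RT-PCR normalized to 18S rRNA. Values are mean ± SD of three independent experiments, with ANOVA and Bonferroni tests.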

[7] = biological target: Histone deacetylase 1 (Homo sapiens) (UniProt Q13547); test: Inhibition of recombinant HDAC1 catalytic domain (unknown origin) using HDAC substrate at 1 mM preincubated for 1 hr followed by substrate addition measured after 30 mins by fluorescence assay relative to control
Method in brief: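 Recombinant HDAC1 was mixed with compound in assay buffer, and the reaction was started with HDAC substrate for 30 min at 37 °C in the dark. Developer was then added for 15 min at room temperature. Fluorescence was read at ex 365 nm / em 410–460 nm and compared with untreated control; mean ± SD of three independent experiments.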

[8] = tested on: THP-1; test: Effect on HDAC4 mRNA expression in human THP1 cells at 1 mM after 24 hrs by RT-PCR method; type: functional, cell-based; method in brief: as §1
[9] = tested on: THP-1; test: Effect on HDAC9 mRNA expression in human THP1 cells at 1 mM after 24 hrs by RT-PCR method; type: functional, cell-based; method in brief: as §1
[10] = species: Homo sapiens; test: Upregulation of HDAC1 inhibition/ERK signalling activation-mediated extracellular SOD mRNA expression in human THP1 cells at 1 mM after 24 hrs by RT-PCR method; type: cell-based; method in brief: as §3
[11] = biological target: Histone deacetylase 1 (Homo sapiens) (UniProt Q13547); test: Inhibition of HDAC1 in human THP1 cells assessed as increase in histone H3 acetylation level at 1 mM after 12 hrs by Western blot analysis relative to control; type: cell-based
Method in brief: (§4)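 After 12 h treatment, THP-1 whole-cell extracts (20 μg protein) were run on 12% SDS-PAGE and transferred to PVDF. Membranes were blocked with 1% BSA in PBS and probed with anti-acetyl histone H3 or H4 primary antibodies (1:1000), then a biotin-conjugated secondary antibody (1:1000). Histone loading was checked by Coomassie staining.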

[12] = tested on: THP-1; test: Effect on HDAC5 mRNA expression in human THP1 cells at 1 mM after 24 hrs by RT-PCR method; type: functional, cell-based; method in brief: as §1
[13] = tested on: THP-1; test: Effect on HDAC7 mRNA expression in human THP1 cells at 1 mM after 24 hrs by RT-PCR method; type: functional, cell-based; method in brief: as §1
[14] = tested on: THP-1; test: Effect on HDAC6 mRNA expression in human THP1 cells at 1 mM after 24 hrs by RT-PCR method; type: functional, cell-based; method in brief: as §1
[15] = tested on: THP-1; test: Effect on HDAC3 mRNA expression in human THP1 cells at 1 mM after 24 hrs by RT-PCR method; type: functional, cell-based; method in brief: as §1
[16] = biological target: Histone deacetylase 1 (Homo sapiens) (UniProt Q13547); test: Upregulation of HDAC1 inhibition-mediated histone H3 acetylation-induced extracellular SOD expression in human THP1 cells at 1 mM after 12 hrs by chromatin immunoprecipitation method; type: cell-based; method in brief: as §2
[17] = tested on: THP-1; test: Effect on HDAC8 mRNA expression in human THP1 cells at 1 mM after 24 hrs by RT-PCR method; type: functional, cell-based; method in brief: as §1
[18] = biological target: Histone deacetylase 1 (Homo sapiens) (UniProt Q13547); test: Inhibition of HDAC1 in human THP1 cells assessed as increase in histone H4 acetylation level at 1 mM after 12 hrs by Western blot analysis relative to control; type: cell-based; method in brief: as §4
[19] = species: Homo sapiens; test: Upregulation of HDAC1 inhibition/ERK signalling activation-mediated extracellular SOD protein expression in human THP1 cells at 1 mM after 24 hrs by ELISA; type: cell-based
Method in brief: (§5)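 EC-SOD protein content was measured by ELISA in THP-1 cells after 24 h treatment, with cells collected in PBS. Cells were cultured in RPMI 1640 with 10% heat-inactivated FCS at 37 °C and 5% CO2. Values are mean ± SD of three independent experiments, compared against untreated cells.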

[20] = tested on: THP-1; test: Upregulation of Mn SOD mRNA expression in human THP1 cells at 1 mM after 24 hrs by RT-PCR method; type: functional, cell-based; method in brief: as §3
[21] = species: Homo sapiens; test: Upregulation of HDAC1 inhibition/ERK signalling activation-mediated extracellular SOD mRNA expression in human THP1 cells at 1 uM after 24 hrs by RT-PCR method; type: cell-based; method in brief: as §3
[22] = species: Homo sapiens; test: Upregulation of HDAC1 inhibition/ERK signalling activation-mediated extracellular SOD protein expression in human THP1 cells at 1 uM after 24 hrs by ELISA; type: cell-based; method in brief: as §5

| Compound | inhibition [3] | Activity [6] | inhibition [7] | Activity [10] | fold change (FC) [11] | fold change (FC) [18] | Activity [19] | Activity [20] | other results |
| --- | --- | --- | --- | --- | --- | --- | --- | --- | --- |
| O=C(O)CCCCCCCCCO | 20% | inactive | 50% | Active | 1.33 | 2.45 | Active | inactive | Activity [1]: inactive; Activity [2]: inactive; Activity [4]: inactive; Activity [5]: Active; Activity [8]: inactive; Activity [9]: inactive; Activity [12]: inactive; Activity [13]: inactive; Activity [14]: inactive; Activity [15]: inactive; Activity [16]: inactive; Activity [17]: inactive |
| CC(/C=C/C(=O)NO)=C\[C@@H](C)C(=O)c1ccc(N(C)C)cc1 | – | – | – | – | – | – | – | – | Activity [21]: Active; Activity [22]: Active |
| O=C(O)/C=C\CCCCCCCO | Active | inactive | 50% | Active | 1.29 | 2.47 | Active | Active | – |
